Measured values of several laboratories.
Protocols differ between the studies behind these lines.
Target: Protein kinase C iota type (PRKCI, Homo sapiens, UniProt P41743)
One construct used (P41743 1-596): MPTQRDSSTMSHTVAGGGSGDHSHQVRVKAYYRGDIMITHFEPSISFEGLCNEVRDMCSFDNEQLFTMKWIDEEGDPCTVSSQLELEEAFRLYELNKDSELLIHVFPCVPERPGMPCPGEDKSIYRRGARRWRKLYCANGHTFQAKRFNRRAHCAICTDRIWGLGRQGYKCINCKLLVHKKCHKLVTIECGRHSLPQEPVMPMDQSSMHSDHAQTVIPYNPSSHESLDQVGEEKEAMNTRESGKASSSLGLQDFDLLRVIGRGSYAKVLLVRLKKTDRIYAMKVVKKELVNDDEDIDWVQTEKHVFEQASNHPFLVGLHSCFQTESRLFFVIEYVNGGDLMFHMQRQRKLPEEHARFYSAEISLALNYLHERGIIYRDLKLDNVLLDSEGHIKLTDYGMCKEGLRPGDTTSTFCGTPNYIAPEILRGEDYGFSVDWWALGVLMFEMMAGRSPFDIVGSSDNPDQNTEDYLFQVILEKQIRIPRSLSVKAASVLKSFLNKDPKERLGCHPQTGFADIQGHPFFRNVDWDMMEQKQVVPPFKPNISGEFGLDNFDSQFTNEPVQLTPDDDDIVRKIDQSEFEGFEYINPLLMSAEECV

SMILES	test	setting	quantity	result
C[C@@H]1CN(c2cc(-c3nn(C)c4ccc(OC5(C)CC5)cc34)ncn2)C[C@H](C)O1	cell-free assay, competition with immobilised ligand	1 µM	remaining binding	100%
COc1cc2ncnc(Nc3ccc(Oc4ccccc4)cc3C)c2cc1OC	enzyme activity, inhibitor	1 µM	inhibition	3%
O=C(Nc1cnn(-c2csc(C(=O)NC3COC3)c2)c1)Nc1c(F)cccc1Cl	enzyme activity, inhibitor	5 µM	remaining activity	87.4%
N#CCCc1ccc2c(c1)-c1[nH]c3ccc([N+](=O)[O-])cc3c1CC(=O)N2	cell-free assay	0.5 µM	remaining signal	65.3%
Cc1ccc(C(=O)NCc2ccsc2)cc1C#Cc1cn(C(C)C)c2ncnc(N)c12	enzyme activity, inhibitor	1 µM	activity vs control	96%
CO[C@@H](C)c1c(Nc2ccc([C@H](N(C)C(=O)C3CCS(=O)(=O)CC3)C(F)(F)F)cc2)cnc2cc(Cl)nn12	cell-free assay, competition with immobilised ligand	1 µM	remaining binding	72%
O=C(Nc1cnn(-c2csc(C(=O)NC3COC3)c2)c1)Nc1ccccc1Cl	enzyme activity, inhibitor	5 µM	remaining activity	95.5%
CCN(CC)CCNC(=O)c1c(C)[nH]c(/C=C2\C(=O)Nc3ccc(F)cc32)c1C	enzyme activity, inhibitor	10 µM	inhibition	1%
CNCc1ccc(-c2cc(-c3nc(-c4ccc(S(=O)(=O)C(C)C)cc4)cnc3N)on2)cc1	enzyme activity, inhibitor	0.4 µM	inhibition	0%
CN1CC(Oc2cnc(C#N)cc2-c2ccn3nc(NC(=O)C4CC4)cc3c2)C1	enzyme activity, inhibitor	1 µM	inhibition	-8%
COc1cc(-c2cn(C3CCc4c(F)cccc4N(CC(F)(F)F)C3=O)nn2)ccc1-n1cnc(C)c1 (centres unmarked)	cell-free assay, competition with immobilised ligand	1 µM	remaining binding	100%
CCCCNc1ncc2c(-c3ccc(F)cc3)nn(C[C@H]3CC[C@H](N)CC3)c2n1	target engagement in cells, inhibitor, chemoproteomics	20 mM	inhibition	-5.8%
O=C(Nc1cnc(Oc2ccc(F)cc2)nc1)N1CCc2ncccc2[C@@H]1c1ccc(F)cc1	cell-free assay, competition with immobilised ligand	1 µM	remaining binding	98%
CN(C)C1CCN(CC#Cc2nn(C3CCCC3)c3nc(NCc4ccccc4)ncc23)C1 (centres unmarked)	enzyme activity, inhibitor, FRET	10 µM	inhibition	6%
CCCS(=O)(=O)Nc1ccc(F)c(C(=O)c2c[nH]c3ncc(-c4ccc(Cl)cc4)cc23)c1F	enzyme activity, inhibitor	1 µM	inhibition	< 10%
Nc1c(C(=O)NCc2ccc(C(=O)NCCCC3CCCCC3)cc2)cnn1-c1ccccc1	cell-free assay, competition with immobilised ligand	0.1 µM	remaining binding	97%
Cc1cnc(NC2CCOCC2)nc1-n1cnc(C(=O)NC(CN)c2cc(F)cc(Cl)c2)c1 (centres unmarked)	enzyme activity, inhibitor, radiometric	1 µM	remaining activity	106%
Cc1ccc(NC(=O)c2ccc(C)c(C(F)(F)F)c2)cc1C#Cc1nn(C2CCC(O)CC2)c2ncnc(N)c12 (centres unmarked)	cell-free assay	10 µM	remaining signal	91%
O=C1Nc2ccc(Cl)cc2C1=Cc1cc(Cl)c(O)c(Cl)c1	cell-free assay	0.5 µM	remaining signal	94.1%
Cc1cc(NC(=O)c2cccc(S(F)(F)(F)(F)F)c2)cc(-n2ccn3nc(-c4cccnc4)cc23)c1	cell-free assay, competition with immobilised ligand	1 µM	remaining binding	80.4%
CCN(CC)c1ccc(C2=NNC(=O)CC2C)cc1[N+](=O)[O-] (centres unmarked)	enzyme activity, inhibitor	10 µM	remaining activity	108%
COc1cc(-c2cc(-c3ccc(N4CCNCC4)cc3)cnc2C)cc(OC)c1OC	enzyme activity, inhibitor	1 µM	inhibition	18%
CCS(=O)(=O)c1cc2cc(C[C@@](O)(CC(C)(C)c3ccc(F)cc3C(N)=O)C(F)(F)F)[nH]c2cn1	cell-free assay, competition with immobilised ligand	1 µM	remaining binding	100%
c1ccc(CNc2nc(N3CCOc4ccccc43)nc3c2CCCC3)cc1	target engagement in cells, inhibitor, chemoproteomics	20 mM	inhibition	-0.4%
C[C@H](c1cccc(C#N)c1)n1cc(Cl)cc(C(N)=O)c1=N	cell-free assay, competition with immobilised ligand	1 µM	remaining binding	100%
CC(C)(C)c1nc2c(s1)c1nc(N)ncc1c1ccc(NS(=O)(=O)c3c(F)cccc3F)c(F)c12	enzyme activity, inhibitor, radiometric	1 µM	remaining activity	91%
